Data taken from ChEMBL document CHEMBL3046760, “Preharvest L-arginine treatment induced postharvest disease resistance to Botrysis cinerea in tomato fruits” (2011).
Active and inactive are the calls of the source. The rule behind the calls is not given here.

Experiments:
[1] = system: Botrytis cinerea; assay: Effect on mycelial growth of Botryotinia fuckeliana relative to control; type: functional, organism-based
How it was run: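 Mycelial growth on PDA containing 1 mM L-arginine in the molten agar. A 7 mm B. cinerea disk was placed at the centre of a 90 mm dish and incubated at 25 °C. Colony diameter was read at 2, 3 and 4 days. Inhibition (%) = (control diameter − treated diameter)/(control diameter − 7 mm) × 100. Triplicate plates; the experiment was run twice.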

[2] = system: Solanum lycopersicum; assay: Induction of resistance to Botrytis cinerea-induced Solanum lycopersicum (tomato) fruit Solanum lycopersicum cv. No. 4 Zhongshu gray mold disease assessed as increase in NOS activity at 1 mM preharvest treatment measured after 3 days relative to control; type: functional, organism-based
How it was run: (§1)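 Plants received 1 mM L-arginine (5 mL) injected near the root, with a water control. Frozen fruit mesocarp was extracted in HEPES-KOH pH 7.6 buffer. For NO, extract was pretreated with catalase and SOD, oxyhemoglobin was added, and A550 was read at 37 °C against a buffer blank; results are given as μmol/g FW. NOS was measured by the hemoglobin assay on cytosolic/microsomal fractions. Three replicates.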

[3] = system: Solanum lycopersicum; assay: Induction of resistance to Botrytis cinerea-induced Solanum lycopersicum (tomato) fruit Solanum lycopersicum cv. No. 4 Zhongshu gray mold disease assessed as increase in NO content at 1 mM preharvest treatment measured after 3 days relative to control; type: functional, organism-based; how it was run: as §1
[4] = system: Solanum lycopersicum; assay: Induction of resistance to Botrytis cinerea-induced Solanum lycopersicum (tomato) fruit Solanum lycopersicum cv. No. 4 Zhongshu gray mold disease assessed as induction of total phenolics content at 1 mM preharvest treatment measured after 3 days relative to control; type: functional
How it was run: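 Plants received 1 mM L-arginine (5 mL) injected near the root, with a water control. A685 was calibrated against […] and expressed as catechin equivalents (mg/100 g FW). Mean of three replicates.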

[5] = system: Solanum lycopersicum; assay: Induction of resistance to Botrytis cinerea-induced Solanum lycopersicum (tomato) fruit Solanum lycopersicum cv. No. 4 Zhongshu gray mold disease assessed as induction of defensive enzyme beta-1,3-glucanase activity at 1 mM preharvest treatment measured after 9 days relative to control; type: functional
How it was run: (§2)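 Plants received 1 mM L-arginine (5 mL) injected near the root, with a water control. Fruit mesocarp was extracted in phosphate pH 6.8 (PAL, PPO) or acetate pH 5 (CHI, GLU) buffer. Readouts: PAL, L-phenylalanine in borate pH 8.8, 30 °C 1 h, A290. PPO, 0.1 M catechol, ΔA420 over 3 min. CHI, colloidal chitin at 40 °C then snailase, A585. GLU, 0.4% laminarin at 37 °C 1 h, DNS, A500. Three replicates.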

[6] = system: Solanum lycopersicum; assay: Induction of resistance to Botrytis cinerea-induced Solanum lycopersicum (tomato) fruit Solanum lycopersicum cv. No. 4 Zhongshu gray mold disease assessed as induction of defensive enzyme beta-1,3-glucanase activity at 1 mM preharvest treatment measured after 6 days relative to control; type: functional; how it was run: as §2
[7] = system: Solanum lycopersicum; assay: Induction of resistance to Botrytis cinerea-induced Solanum lycopersicum (tomato) fruit Solanum lycopersicum cv. No. 4 Zhongshu gray mold disease assessed as induction of defensive enzyme beta-1,3-glucanase activity at 1 mM preharvest treatment measured after 3 days relative to control; type: functional; how it was run: as §2
[8] = system: Solanum lycopersicum; assay: Induction of resistance to Botrytis cinerea-induced Solanum lycopersicum (tomato) fruit Solanum lycopersicum cv. No. 4 Zhongshu gray mold disease assessed as induction of defensive enzyme chitinase activity at 1 mM preharvest treatment measured after 3 days relative to control; type: functional; how it was run: as §2
[9] = system: Solanum lycopersicum; assay: Induction of resistance to Botrytis cinerea-induced Solanum lycopersicum (tomato) fruit Solanum lycopersicum cv. No. 4 Zhongshu gray mold disease assessed as induction of defensive enzyme polyphenoloxidase activity at 1 mM preharvest treatment measured after 3 days relative to control; type: functional, organism-based; how it was run: as §2
[10] = system: Solanum lycopersicum; assay: Induction of resistance to Botrytis cinerea-induced Solanum lycopersicum (tomato) fruit Solanum lycopersicum cv. No. 4 Zhongshu gray mold disease assessed as induction of defensive enzyme phenylalanine ammonialyase activity at 1 mM preharvest treatment measured after 9 days relative to control; type: functional, organism-based; how it was run: as §2
[11] = system: Botrytis cinerea; assay: Induction of resistance to Botryotinia fuckeliana-induced tomato fruit Solanum lycopersicum cv. No. 4 Zhongshu gray mold disease assessed as inhibition of lession area at 1 mM injected near root area measured after 12 days relative to control; type: functional; conditions: 288 h
How it was run: (§3)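 Plants received 5 mL of L-arginine (0.5, 1 or 5 mM) by injection at a cut near the root area, with distilled water as control; 30 plants per treatment. Green mature fruit were picked 0–12 days after treatment. Fruit were ethanol-sterilised and wounded at three equator sites, each receiving 10 μL of 2 × 10^5 conidia/mL. Fruit were kept at 25 °C, 90–95% RH. Incidence and lesion area (3.14 × (d/2)²) were scored at 4 days; three replicates.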

[12] = system: Botrytis cinerea; assay: Induction of resistance to Botryotinia fuckeliana-induced tomato fruit Solanum lycopersicum cv. No. 4 Zhongshu gray mold disease assessed as inhibition of lession area at 1 mM injected near root area measured after 9 days relative to control; type: functional; conditions: 216 h; how it was run: as §3
[13] = system: Botrytis cinerea; assay: Induction of resistance to Botryotinia fuckeliana-induced tomato fruit Solanum lycopersicum cv. No. 4 Zhongshu gray mold disease assessed as inhibition of lession area at 1 mM injected near root area measured after 6 days relative to control; type: functional; conditions: 144 h; how it was run: as §3
[14] = system: Botrytis cinerea; assay: Induction of resistance to Botryotinia fuckeliana-induced tomato fruit Solanum lycopersicum cv. No. 4 Zhongshu gray mold disease assessed as inhibition of lession area at 1 mM injected near root area measured after 3 days relative to control; type: functional; conditions: 72 h; how it was run: as §3
[15] = system: Botrytis cinerea; assay: Induction of resistance to Botryotinia fuckeliana-induced tomato fruit Solanum lycopersicum cv. No. 4 Zhongshu gray mold disease assessed as disease incidence at 5 mM injected near root area measured after 12 days relative to control; type: functional, organism-based; how it was run: as §3
[16] = system: Botrytis cinerea; assay: Induction of resistance to Botryotinia fuckeliana-induced tomato fruit Solanum lycopersicum cv. No. 4 Zhongshu gray mold disease assessed as disease incidence at 1 mM injected near root area measured after 12 days relative to control; type: functional, organism-based; how it was run: as §3
[17] = system: Botrytis cinerea; assay: Induction of resistance to Botryotinia fuckeliana-induced tomato fruit Solanum lycopersicum cv. No. 4 Zhongshu gray mold disease assessed as disease incidence at 0.5 mM injected near root area measured after 12 days relative to control; type: functional, organism-based; how it was run: as §3
[18] = system: Botrytis cinerea; assay: Induction of resistance to Botryotinia fuckeliana-induced tomato fruit Solanum lycopersicum cv. No. 4 Zhongshu gray mold disease assessed as disease incidence at 5 mM injected near root area measured after 6 days relative to control; type: functional; how it was run: as §3
[19] = system: Botrytis cinerea; assay: Induction of resistance to Botryotinia fuckeliana-induced tomato fruit Solanum lycopersicum cv. No. 4 Zhongshu gray mold disease assessed as disease incidence at 1 mM injected near root area measured after 6 days relative to control; type: functional; how it was run: as §3
[20] = system: Botrytis cinerea; assay: Induction of resistance to Botryotinia fuckeliana-induced tomato fruit Solanum lycopersicum cv. No. 4 Zhongshu gray mold disease assessed as disease incidence at 0.5 mM injected near root area measured after 6 days relative to control; type: functional; how it was run: as §3
[21] = system: Botrytis cinerea; assay: Induction of resistance to Botryotinia fuckeliana-induced tomato fruit Solanum lycopersicum cv. No. 4 Zhongshu gray mold disease assessed as disease incidence at 5 mM injected near root area measured after 3 days relative to control; type: functional; how it was run: as §3
[22] = system: Botrytis cinerea; assay: Induction of resistance to Botryotinia fuckeliana-induced tomato fruit Solanum lycopersicum cv. No. 4 Zhongshu gray mold disease assessed as disease incidence at 1 mM injected near root area measured after 3 days relative to control; type: functional; how it was run: as §3
[23] = system: Botrytis cinerea; assay: Induction of resistance to Botryotinia fuckeliana-induced tomato fruit Solanum lycopersicum cv. No. 4 Zhongshu gray mold disease assessed as disease incidence at 0.5 mM injected near root area measured after 3 days relative to control; type: functional; how it was run: as §3

N=C(N)NCCC[C@H](N)C(=O)O [ARGININE]
Activity [1]: inactive
Activity [2]: Active
Activity [3]: Active
fold change (FC) [4]: 1.17
fold change (FC) [5]: 3.1
fold change (FC) [6]: 1.4
fold change (FC) [7]: 1.6
fold change (FC) [8]: 1.9
Activity [9]: Active
Activity [10]: Active
inhibition in vivo at 1000 µM [11]: 85%
inhibition in vivo at 1000 µM [12]: 90%
inhibition in vivo at 1000 µM [13]: 90%
inhibition in vivo at 1000 µM [14]: 86%
Activity [15]: Active
Activity [16]: Active
Activity [17]: Active
Activity [18]: 38%
Activity [19]: 18%
Activity [20]: 31%
Activity [21]: 37%
Activity [22]: 16%
Activity [23]: 29%
